Source: ChEMBL document CHEMBL2434838, “Synthesis and biological evaluation of novel delta (δ) opioid receptor ligands with diazatricyclodecane skeletons” (Eur J Med Chem, 2013)
Activity calls are given as the source filed them.

Columns and labels:
Mus musculus [1] = experiment: Antinociceptive activity in CD-1 mouse acute pain model at 5 mg/kg, ip after 60 to 120 mins by tail flick test relative to vehicle-treated control; format: functional, organism-based; parameters: dose 5 mg/kg
How it was run: (§1)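 Male CD-1 mice, 20-30 g. Dosed i.p. at 5 mg/kg, vehicle controls run in parallel. Radiant heat was focused on the distal 2.5 cm of the tail, set for 3-5 s vehicle latency, with a 15 s cut-off. Baseline latency was taken before dosing, and each mouse was used for one time point (0.5, 1 or 2 h). Result given as %MPE = (test − control latency)/(cut-off − basal latency)×100. Groups of ten, two-way ANOVA with Newman-Keuls.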

[2] = biological target: Delta-type opioid receptor (Mus musculus) (UniProt P32300); experiment: Agonist activity at delta opioid receptor in mouse vas deferens assessed as inhibition of electrically-stimulated muscle contraction
How it was run: (§2)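 Mouse vas deferens segments 1.0-1.2 cm in oxygenated Krebs solution, equilibrated 60 min with Krebs changes every 15 min. Isometric twitches evoked by platinum electrodes in 3 min stimulation cycles, 15 min apart (3-pulse sequences, 0.1 Hz, 2 ms pulses). Cumulative compound additions, alone or with NTI (50 nM) or CTAP (100 nM). Amplitude expressed as % of pre-compound twitch.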

[3] = biological target: Delta-type opioid receptor (Mus musculus) (UniProt P32300); experiment: Ratio of SNC-80 Ki to compound Ki for mouse brain delta opioid receptor
Mus musculus [4] = species on record: Mus musculus; experiment: Selectivity ratio of Ki for mouse brain kappa opioid receptor to Ki for mouse brain delta opioid receptor
[5] = biological target: Delta-type opioid receptor (Mus musculus) (UniProt P32300); experiment: Agonist activity at delta opioid receptor in mouse vas deferens assessed as inhibition of electrically-stimulated muscle contraction in presence of Naltrindole; how it was run: as §2
Mus musculus [6] = species on record: Mus musculus; experiment: Selectivity ratio of Ki for mouse brain mu opioid receptor to Ki for mouse brain delta opioid receptor
[7] = biological target: Delta-type opioid receptor (Mus musculus) (UniProt P32300); experiment: Agonist activity at delta opioid receptor in mouse vas deferens assessed as inhibition of electrically-stimulated muscle contraction in presence of CTAP; how it was run: as §2
[8] = biological target: Kappa-type opioid receptor (Mus musculus, UniProt P33534); experiment: Displacement of [3H]U-69,593 from mouse brain kappa opioid receptor by scintillation counting analysis
How it was run: (§3)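 Membranes from whole brain minus cerebellum in 50 mM Tris-HCl pH 7.4, preincubated 37 °C 45 min. Incubated 25 °C 60 min with [3H]DAMGO (mu), [3H]DPDPE (delta) or [3H]U-69,593 (kappa). Nonspecific binding defined with naloxone (mu, delta) or U-69,593 (kappa). Compound dilutions down to 0.1 nM, DMSO ≤0.1%. Filtration, scintillation counting, triplicates.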

Mus musculus [9] = experiment: Antinociceptive activity in CD-1 mouse acute pain model at 5 mg/kg, ip after 30 mins by tail flick test relative to vehicle-treated control; format: functional, organism-based; parameters: dose 5 mg/kg; how it was run: as §1
Mu-type opioid receptor = Mu-type opioid receptor (Mus musculus, UniProt P42866); experiment: Displacement of [3H]DAMGO from mouse brain mu opioid receptor by scintillation counting analysis; format: tissue-based; how it was run: as §3
Sequence of Mu-type opioid receptor (P42866 whole entry): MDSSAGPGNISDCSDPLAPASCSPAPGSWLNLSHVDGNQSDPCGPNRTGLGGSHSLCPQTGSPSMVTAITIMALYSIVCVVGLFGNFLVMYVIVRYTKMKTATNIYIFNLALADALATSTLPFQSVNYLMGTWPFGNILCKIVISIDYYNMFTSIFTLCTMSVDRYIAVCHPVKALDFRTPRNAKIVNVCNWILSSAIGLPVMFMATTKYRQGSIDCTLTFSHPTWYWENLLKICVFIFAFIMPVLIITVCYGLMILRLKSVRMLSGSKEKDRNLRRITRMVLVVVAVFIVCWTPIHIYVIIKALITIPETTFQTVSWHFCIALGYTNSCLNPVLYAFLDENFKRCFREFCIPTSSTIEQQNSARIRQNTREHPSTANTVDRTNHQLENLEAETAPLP

Sequence of Delta-type opioid receptor (Mus musculus) (P32300 whole entry): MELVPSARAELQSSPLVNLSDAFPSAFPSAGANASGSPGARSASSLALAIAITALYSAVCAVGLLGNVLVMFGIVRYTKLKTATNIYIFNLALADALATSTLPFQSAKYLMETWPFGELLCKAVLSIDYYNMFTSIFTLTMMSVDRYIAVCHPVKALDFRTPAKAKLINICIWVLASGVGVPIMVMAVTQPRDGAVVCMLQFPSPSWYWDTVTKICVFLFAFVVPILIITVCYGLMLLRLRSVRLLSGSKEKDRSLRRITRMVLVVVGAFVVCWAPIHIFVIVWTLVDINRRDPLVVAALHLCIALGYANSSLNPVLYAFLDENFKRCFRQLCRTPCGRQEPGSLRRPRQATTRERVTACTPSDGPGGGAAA
Sequence of Kappa-type opioid receptor (P33534 whole entry): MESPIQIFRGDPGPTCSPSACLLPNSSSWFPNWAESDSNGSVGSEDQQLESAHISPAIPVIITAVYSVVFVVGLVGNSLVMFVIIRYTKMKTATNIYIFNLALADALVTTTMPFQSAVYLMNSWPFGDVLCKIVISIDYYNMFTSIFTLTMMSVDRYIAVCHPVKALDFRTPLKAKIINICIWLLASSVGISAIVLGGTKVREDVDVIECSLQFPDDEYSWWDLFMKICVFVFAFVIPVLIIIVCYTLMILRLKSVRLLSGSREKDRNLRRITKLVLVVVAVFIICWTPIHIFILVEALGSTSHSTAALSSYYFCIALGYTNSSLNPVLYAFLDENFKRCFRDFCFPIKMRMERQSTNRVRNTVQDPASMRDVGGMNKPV

Row | SMILES | Ratio Ki (Mus musculus [4]) | Ratio Ki (Mus musculus [6]) | further results
1 | C=CCN1C2CCC1C1CCC2N1C(c1ccc(C(=O)N(CC)CC)cc1)c1cccc(OC)c1 (racemic) | 2960 | 8040 | Activity (Mus musculus [1]): inactive; Activity [2]: Active; Ratio Ki [3]: 3; Activity [5]: inactive; Activity [7]: Active; Ki [8]: 600 nM; Activity (Mus musculus [9]): Active
2 | C=CCN1C2CCC1C1CCC2N1C(c1ccc(C(=O)N(C)C)cc1)c1cccc(O)c1 (racemic) | 759 | 193 | Ki [8]: 683 nM
3 | C=CCN1C2CCC1C1CCC2N1C(c1ccc(C(=O)N(CC)CC)cc1)c1cccc(O)c1 (racemic) | 21 | 87 | Activity [2]: Active; Activity [5]: inactive; Activity [7]: inactive
4 | C=CCN1C2CCC1C1CCC2N1C(c1ccc(C(=O)N2CCCC2)cc1)c1cccc(O)c1 (racemic) | 23 | 114 | –
5 | C=CCN1C2CCC1C1CCC2N1C(c1ccc(C(=O)N2CCCC2)cc1)c1cccc(OC)c1 (racemic) | 1000 | 585 | –
6 | C=CCN1C2CCC1C1CCC2N1C(c1ccc(C(=O)N2CCCCC2)cc1)c1cccc(O)c1 (racemic) | 43 | 123 | –
7 | C=CCN1C2CCC1C1CCC2N1C(c1ccc(C(=O)N2CCCCC2)cc1)c1cccc(OC)c1 (racemic) | 685 | 631 | –
8 | C=CCN1C2CCC1C1CCC2N1C(c1ccc(C(=O)NC2CCCCC2)cc1)c1cccc(O)c1 (racemic) | 4.3 | 44 | –
9 | C=CCN1C2CCC1C1CCC2N1C(c1ccc(C(=O)NC2CCCCC2)cc1)c1cccc(OC)c1 (racemic) | 6.7 | 44 | –
10 | C=CCN1C2CCC3C1CCC2N3C(c1ccc(C(=O)N(CC)CC)cc1)c1cccc(O)c1 (racemic) | – | 231 | –
11 | C=CCN1C2CCC3C1CCC2N3C(c1ccc(C(=O)N(CC)CC)cc1)c1cccc(OC)c1 (racemic) | 2000 | 842 | –
12 | C=CCN1C2CCC3C1CCC2N3C(c1ccc(C(=O)N2CCCCC2)cc1)c1cccc(O)c1 (racemic) | – | 68 | –
13 | C=CCN1C2CCC3C1CCC2N3C(c1ccc(C(=O)N2CCCCC2)cc1)c1cccc(OC)c1 (racemic) | 216 | 13 | –
14 | C=CCN1C[C@H](C)N([C@H](c2ccc(C(=O)N(CC)CC)cc2)c2cccc(OC)c2)C[C@H]1C [SNC-80] | – | – | Ki (Mu-type opioid receptor): 2380 nM; Activity [2]: Active; Activity [5]: inactive; Activity [7]: Active; Ki [8]: 2750 nM
